From ChEMBL document CHEMBL2321842, “Rapid Determination of Ionization Constants (pK a) by UV Spectroscopy Using 96-Well Microtiter Plates” (ACS Med Chem Lett, 2013)

assay: Dissociation constant, pKa of the compound at pH 3 to 12 by UV spectroscopy; format: physicochemical
Summary of the method: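 UV-spectrophotometric titration in microplate wells. 10 mM DMSO stock diluted into buffers to 0.2 mM final (0.1 mM if spectra saturated), 2% v/v DMSO. Buffers: acetate, phosphate, borax, glycine/NaOH, pH 3–12.6, ionic strength 0.1 M (KCl), 30 °C. Spectra read at 2 nm resolution. Total absorbance difference at two analytical wavelengths fitted against pH by nonlinear regression. Mean of ≥3 independent runs ± SD.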

Row | pKa | SMILES
1 | 10.7 | c1cc(NC2=NCCN2)ccc1CCc1ccc(NC2=NCCN2)cc1
2 | 7.95 | CON1CCN/C1=N\c1ccc(NC(=O)Nc2ccc(/N=C3\NCCN3OC)cc2)cc1
3 | 7.34 | CCON1CCN/C1=N/c1ccc(C(=O)Nc2ccc(/N=C3\NCCN3OCC)cc2)cc1
4 | 6.22 | Cc1nc2ccccc2[nH]1
5 | 10.3 | O=C(Nc1ccc(NC2=NCCN2)cc1)Nc1ccc(NC2=NCCN2)cc1
6 | 7.27 | CON1CCN/C1=N/c1ccc(C(=O)Nc2ccc(/N=C3\NCCN3OC)cc2)cc1
7 | 8.27 | CCON1CCN/C1=N\c1ccc(NC(=O)Nc2ccc(/N=C3\NCCN3OCC)cc2)cc1
8 | 8.01 | CON1CCN/C1=N/c1ccc(CCc2ccc(/N=C3\NCCN3OC)cc2)cc1
9 | 8.01 | CCON1CCN/C1=N/c1ccc(CCc2ccc(/N=C3\NCCN3OCC)cc2)cc1
10 | 7.97 | ON1CCN/C1=N/c1ccc(CCc2ccc(/N=C3\NCCN3O)cc2)cc1
11 | 10.7 | N=C(N)Oc1ccc(Oc2ccc(OC(=N)N)cc2)cc1
12 | 7.43 | O=C(Nc1ccc(/N=C2\NCCN2O)cc1)c1ccc(/N=C2/NCCN2O)cc1

Row | SMILES | pKa
13 | O=[N+]([O-])c1c[nH]cn1 | 9.2
14 | O=[N+]([O-])c1ccc(O)cc1 [P-NITROPHENOL] | 6.87
15 | Clc1cccc(Cl)c1N=C1NCCN1 [CLONIDINE] | 8.14
